Results reported in ChEMBL document CHEMBL3351247 (J Med Chem, 2014).
Calls of active or inactive are those of the source. The rule behind the calls is not given here.

What was measured:
[1] = target: Kappa-type opioid receptor (Homo sapiens, UniProt P41145); experiment: Agonist activity at human KOR expressed in CHO cells assessed as inhibition of forskolin-induced cAMP accumulation after 30 mins by luminescence assay; assay type: functional, cell-based
Summary of the method: (§1)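 CHO cells stably expressing KOR or MOR, plated at 10 000 cells/well and incubated overnight at 37 °C. Compounds given as 10-point serial dilutions (1% DMSO final) with 20 μM forskolin final in HBSS/10 mM HEPES. Incubation 30 min at 37 °C, then detection reagents overnight at room temperature. HitHunter cAMP luminescence read-out; data normalized to vehicle and forskolin-only controls, nonlinear regression.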

[2] = tested on: Rattus norvegicus; experiment: Toxicity in Sprague-Dawley rat assessed as inactive lever pressing during reinstatement period at 1 mg/kg, ip; assay type: organism-based; parameters: dose 1 mg/kg, route intraperitoneal; conditions: in vivo
Summary of the method: (§2)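 Male Sprague-Dawley rats (300–350 g) trained to IV cocaine self-administration (0.5 mg/kg/infusion) on FR5 in 2 h daily sessions, then extinction with saline-heparin and cocaine-prime (20 mg/kg) reinstatement. Agonist given ip in DMSO:Tween 80:water 2:1:7 10 min before prime.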

[3] = tested on: Rattus norvegicus; experiment: Toxicity in Sprague-Dawley rat assessed as inactive lever pressing during extinction period at 1 mg/kg, ip; assay type: organism-based; parameters: dose 1 mg/kg, route intraperitoneal; conditions: in vivo; summary of the method: as §2
[4] = tested on: Rattus norvegicus; experiment: Toxicity in Sprague-Dawley rat assessed as inactive lever pressing during reinstatement period at 0.3 mg/kg, ip; assay type: organism-based; parameters: dose 0.3 mg/kg, route intraperitoneal; conditions: in vivo; summary of the method: as §2
[5] = target: Mu-type opioid receptor (Homo sapiens, UniProt P35372); experiment: Agonist activity at human MOR expressed in CHO cells assessed as inhibition of forskolin-induced cAMP accumulation after 30 mins by luminescence assay; assay type: functional, cell-based; summary of the method: as §1
Chain of Mu-type opioid receptor (P35372 whole entry): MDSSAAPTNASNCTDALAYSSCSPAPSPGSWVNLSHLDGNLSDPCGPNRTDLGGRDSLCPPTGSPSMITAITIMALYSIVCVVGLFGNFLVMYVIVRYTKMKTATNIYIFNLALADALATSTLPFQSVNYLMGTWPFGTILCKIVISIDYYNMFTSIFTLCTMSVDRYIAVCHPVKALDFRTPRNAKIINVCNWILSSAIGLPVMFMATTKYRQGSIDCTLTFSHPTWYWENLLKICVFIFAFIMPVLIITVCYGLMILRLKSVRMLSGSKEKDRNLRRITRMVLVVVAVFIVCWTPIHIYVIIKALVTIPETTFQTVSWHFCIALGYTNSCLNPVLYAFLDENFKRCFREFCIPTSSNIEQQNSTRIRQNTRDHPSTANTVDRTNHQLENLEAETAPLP

[6] = tested on: Rattus norvegicus; experiment: Inhibition of cocaine-prime-induced reinstatement in Sprague-Dawley rat at 0.1 to 0.3 mg/kg, ip administered 10 mins prior to cocaine challenge relative to vehicle-treated control; assay type: functional, organism-based
Summary of the method: (§3)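 Male Sprague-Dawley rats (300–350 g) self-administered IV cocaine (0.5 mg/kg/infusion, jugular cannula) in daily 2 h sessions on FR5 until stable (<20% variation over 3 days). Extinction with saline-heparin and no light cue until responses fell below 20% of baseline. Agonist given ip in DMSO:Tween 80:water 2:1:7 10 min before a cocaine prime (20 mg/kg). Active lever presses recorded.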

[7] = tested on: Rattus norvegicus; experiment: Toxicity in Sprague-Dawley rat assessed as inactive lever pressing during self administration period at 1 mg/kg, ip; assay type: organism-based; parameters: dose 1 mg/kg, route intraperitoneal; conditions: in vivo; summary of the method: as §2
[8] = tested on: Rattus norvegicus; experiment: Toxicity in Sprague-Dawley rat assessed as inactive lever pressing during extinction period at 0.3 mg/kg, ip; assay type: organism-based; parameters: dose 0.3 mg/kg, route intraperitoneal; conditions: in vivo; summary of the method: as §2
[9] = tested on: Rattus norvegicus; experiment: Toxicity in Sprague-Dawley rat assessed as inactive lever pressing during self administration period at 0.3 mg/kg, ip; assay type: organism-based; parameters: dose 0.3 mg/kg, route intraperitoneal; conditions: in vivo; summary of the method: as §2
[10] = tested on: Rattus norvegicus; experiment: Inhibition of cocaine-prime-induced reinstatement in Sprague-Dawley rat at 1 mg/kg, ip administered 10 mins prior to cocaine challenge relative to vehicle-treated control; assay type: functional, organism-based; parameters: dose 1 mg/kg; summary of the method: as §3
[11] = tested on: Rattus norvegicus; experiment: Inhibition of cocaine-prime-induced reinstatement in Sprague-Dawley rat at 0.3 to 1 mg/kg, ip administered 10 mins prior to cocaine challenge relative to vehicle-treated control; assay type: functional, organism-based; summary of the method: as §3

Chain of Kappa-type opioid receptor (P41145 whole entry): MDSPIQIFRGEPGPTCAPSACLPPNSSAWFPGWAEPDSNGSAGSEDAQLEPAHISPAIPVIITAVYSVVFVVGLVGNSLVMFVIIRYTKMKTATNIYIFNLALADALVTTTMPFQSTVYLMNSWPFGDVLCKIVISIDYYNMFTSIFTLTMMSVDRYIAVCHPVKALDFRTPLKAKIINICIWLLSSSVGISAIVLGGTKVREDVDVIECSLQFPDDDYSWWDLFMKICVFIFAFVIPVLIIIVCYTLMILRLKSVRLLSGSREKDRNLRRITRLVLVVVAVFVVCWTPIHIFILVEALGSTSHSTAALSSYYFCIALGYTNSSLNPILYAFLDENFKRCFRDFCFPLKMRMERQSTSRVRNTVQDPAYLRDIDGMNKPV

Compound	EC50 [1] [nM]	Emax [1] [%]	Activity [2]	Activity [3]	Activity [4]	EC50 [5] [nM]	inhibition [6]	Activity [7]	Activity [8]	Activity [9]	inhibition [10]	inhibition [11]
C#Cc1occc1[C@@H]1C[C@]2(C)[C@H]3C(=O)[C@@H](OC(C)=O)C[C@@H](C(=O)OC)[C@]3(C)CC[C@H]2C(=O)O1	0.019	100	Non-toxic	Non-toxic	Non-toxic	≥ 10000	Active	Non-toxic	Non-toxic	Non-toxic		
COC(=O)[C@@H]1C[C@H](OC(C)=O)C(=O)[C@H]2[C@@]1(C)CC[C@H]1C(=O)O[C@H](c3ccoc3C)C[C@]21C	0.41	100	Non-toxic	Non-toxic	Non-toxic	≥ 10000		Non-toxic	Non-toxic	Non-toxic	inactive	
COC(=O)[C@@H]1C[C@H](OC(C)=O)C(=O)[C@H]2[C@@]1(C)CC[C@H]1C(=O)O[C@H](c3ccoc3Br)C[C@]21C			Non-toxic	Non-toxic	Non-toxic	≥ 10000		Non-toxic	Non-toxic	Non-toxic		Active
